Test system: U2OS
Assay: Multiplex assay against U2OS
Type: toxicity, cell-based
Details: human
Outline: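 Live cells were stained at seeding with Hoechst33342, BioTracker Green Microtubule Cytoskeleton Dye, MitoTracker Red and Annexin V Alexa Fluor 680. Following compound addition, they were imaged on a CQ1 microscope at 37°C and 5% CO2 and gated by CellPathfinder machine learning into Hoechst high-intensity objects or normal cells, with normal cells split into healthy, pyknosed or fragmented nuclei and pyknosed cells into mitotic or apoptotic. Tubulin, mitochondrial-mass and membrane-permeability phenotypes are per cents of healthy-nucleus cells.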

[1] = 12 h, 1 µM, compound concentration 1 uM, replicate 1
[2] = 12 h, 1 µM, compound concentration 1 uM, replicate 2
[3] = 12 h, 10 µM, compound concentration 10 uM, replicate 1
[4] = 12 h, 10 µM, compound concentration 10 uM, replicate 2
[5] = 24 h, 1 µM, compound concentration 1 uM, replicate 1
[6] = 24 h, 1 µM, compound concentration 1 uM, replicate 2
[7] = 24 h, 10 µM, compound concentration 10 uM, replicate 1
[8] = 24 h, 10 µM, compound concentration 10 uM, replicate 2

Cn1nc(C(F)(F)F)cc1-c1cnc(N2CCc3cc(S(=O)(=O)Nc4c(F)cc(Cl)cc4F)cc(N4CCCC4=O)c32)nc1 [TP-020]
Population Apoptotic (%) [1]: 27% | Population Fragmented Nuclei (%) [1]: 4% | Population Healthy Nuclei (%) [1]: 88% | Population Hoechst High Intensity Objects (%) [1]: 4% | Population Membrane Permeable-Phenotype (%) [1]: 17% | Population Mitochondria Different-Phenotype (%) [1]: 18% | Population Mitotic Cells (%) [1]: 72% | Population Normal (%) [1]: 95% | Population Pyknosed Nuclei (%) [1]: 6% | Population Tubulin-Different-Phenotype (%) [1]: 10% | Total Cell Count [1]: 139 | Population Apoptotic (%) [2]: 0% | Population Fragmented Nuclei (%) [2]: 14% | Population Healthy Nuclei (%) [2]: 79% | Population Hoechst High Intensity Objects (%) [2]: 15% | Population Membrane Permeable-Phenotype (%) [2]: 15% | Population Mitochondria Different-Phenotype (%) [2]: 15% | Population Mitotic Cells (%) [2]: 100% | Population Normal (%) [2]: 84% | Population Pyknosed Nuclei (%) [2]: 5% | Population Tubulin-Different-Phenotype (%) [2]: 15% | Total Cell Count [2]: 134 | Population Apoptotic (%) [3]: 50% | Population Fragmented Nuclei (%) [3]: 3% | Population Healthy Nuclei (%) [3]: 93% | Population Hoechst High Intensity Objects (%) [3]: 4% | Population Membrane Permeable-Phenotype (%) [3]: 11% | Population Mitochondria Different-Phenotype (%) [3]: 23% | Population Mitotic Cells (%) [3]: 50% | Population Normal (%) [3]: 95% | Population Pyknosed Nuclei (%) [3]: 3% | Population Tubulin-Different-Phenotype (%) [3]: 22% | Total Cell Count [3]: 196 | Population Apoptotic (%) [4]: 16% | Population Fragmented Nuclei (%) [4]: 8% | Population Healthy Nuclei (%) [4]: 81% | Population Hoechst High Intensity Objects (%) [4]: 5% | Population Membrane Permeable-Phenotype (%) [4]: 10% | Population Mitochondria Different-Phenotype (%) [4]: 31% | Population Mitotic Cells (%) [4]: 83% | Population Normal (%) [4]: 94% | Population Pyknosed Nuclei (%) [4]: 9% | Population Tubulin-Different-Phenotype (%) [4]: 26% | Total Cell Count [4]: 133 | Population Apoptotic (%) [5]: 20% | Population Fragmented Nuclei (%) [5]: 2% | Population Healthy Nuclei (%) [5]: 90% | Population Hoechst High Intensity Objects (%) [5]: 2% | Population Membrane Permeable-Phenotype (%) [5]: 12% | Population Mitochondria Different-Phenotype (%) [5]: 10% | Population Mitotic Cells (%) [5]: 80% | Population Normal (%) [5]: 97% | Population Pyknosed Nuclei (%) [5]: 7% | Population Tubulin-Different-Phenotype (%) [5]: 16% | Total Cell Count [5]: 196 | Population Apoptotic (%) [6]: 42% | Population Fragmented Nuclei (%) [6]: 12% | Population Healthy Nuclei (%) [6]: 81% | Population Hoechst High Intensity Objects (%) [6]: 5% | Population Membrane Permeable-Phenotype (%) [6]: 13% | Population Mitochondria Different-Phenotype (%) [6]: 23% | Population Mitotic Cells (%) [6]: 57% | Population Normal (%) [6]: 94% | Population Pyknosed Nuclei (%) [6]: 5% | Population Tubulin-Different-Phenotype (%) [6]: 11% | Total Cell Count [6]: 163 | Population Apoptotic (%) [7]: 9% | Population Fragmented Nuclei (%) [7]: 3% | Population Healthy Nuclei (%) [7]: 91% | Population Hoechst High Intensity Objects (%) [7]: 1% | Population Membrane Permeable-Phenotype (%) [7]: 6% | Population Mitochondria Different-Phenotype (%) [7]: 19% | Population Mitotic Cells (%) [7]: 90% | Population Normal (%) [7]: 98% | Population Tubulin-Different-Phenotype (%) [7]: 29% | Total Cell Count [7]: 268 | Population Apoptotic (%) [8]: 50% | Population Fragmented Nuclei (%) [8]: 6% | Population Healthy Nuclei (%) [8]: 88% | Population Hoechst High Intensity Objects (%) [8]: 7% | Population Membrane Permeable-Phenotype (%) [8]: 9% | Population Mitochondria Different-Phenotype (%) [8]: 45% | Population Mitotic Cells (%) [8]: 50% | Population Normal (%) [8]: 92% | Population Pyknosed Nuclei (%) [8]: 5% | Population Tubulin-Different-Phenotype (%) [8]: 25% | Total Cell Count [8]: 175
